In ChEMBL document CHEMBL4842325, “Lanosterol 14α-demethylase (CYP51)/histone deacetylase (HDAC) dual inhibitors for treatment of Candida tropicalis and Cryptococcus neoformans infections” (Eur J Med Chem, 2021):
Values after ≈ are worked out from the molar mass of the structure shown. Active and inactive are the calls of the source. The calls are words filed in the database; no cut-off is given here.

Tests used:
[1] = test system: Candida albicans; test: Antifungal activity against fluconazole-sensitive Candida albicans SC5314 assessed as inhibition of fungal growth; assay type: functional
[2] = test system: Candida albicans; test: Antifungal activity against fluconazole-sensitive Candida albicans 9770 assessed as inhibition of fungal growth; assay type: functional
[3] = test system: Candida albicans; test: microbe, parasite or virus in culture; assay type: functional; conditions: 0304103
[4] = test system: Candida albicans; test: microbe, parasite or virus in culture; assay type: functional; conditions: 7781
[5] = test system: Cryptococcus neoformans; test: microbe, parasite or virus in culture; assay type: functional; conditions: H99, time 72 hrs
[6] = test system: Candida tropicalis; test: microbe, parasite or virus in culture; assay type: functional; conditions: 3890, time 48 hrs
[7] = test system: Candida tropicalis; test: microbe, parasite or virus in culture; assay type: functional; conditions: 5008, time 48 hrs
[8] = test system: Candida albicans; test: microbe, parasite or virus in culture; assay type: functional; conditions: 4108
[9] = test system: Candida albicans; test: Antifungal activity against fluconazole-sensitive Candida albicans 10061 assessed as inhibition of fungal growth; assay type: functional
[10] = Inhibition of HDAC in Candida tropicalis 5008 using Boc-Lys(Ac)-AMC as substrate preincubated with protoplast for 12 hrs followed by incubation with substrate for 6 hrs by fluorimetric assay
In short: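 Whole-cell assay on C. tropicalis 5008, 100 mg wet weight of exponential-phase cells. Cell wall removed with snailase to give protoplasts, which were dispersed in PBS. Protoplasts incubated with compound at 35 °C for 12 h. Boc-Lys(Ac)-AMC then added to a final 30 µM and incubated 37 °C for 6 h. Stop solution added, 37 °C for 2 h. Fluorescence read at Ex 360/Em 460 nm and converted to HDAC inhibition rate.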

[11] = test system: Cryptococcus neoformans; test: Inhibition of biofilm formation in Cryptococcus neoformans H99 at 8 ug/ml incubated for 24 hrs by XTT reduction assay; assay type: functional, organism-based; conditions: dose 8.0 µg/ml
[12] = test system: Candida tropicalis; test: Downregulation of ERG11 mRNA expression in Candida tropicalis 5008 at 4 ug/ml measured after 24 hrs by qRT-PCR analysis; assay type: functional; conditions: dose 4.0 µg/ml
In short: (§1)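 Exponential-phase C. tropicalis 5008 inoculated into 10 mL YPD with compound at several concentrations, DMSO as blank control. Incubated 35 °C for 24 h. Total RNA isolated on columns and reverse-transcribed. Real-time RT-PCR with ACT1 as internal control. Mean of 3 independent assays ± SD.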

[13] = test system: Cryptococcus neoformans; test: Antifungal activity against fluconazole-sensitive Cryptococcus neoformans H99 assessed as inhibition of cell proliferation at 2 to 8 ug/ml measured for 48 hrs by time growth curve assay; assay type: functional, organism-based; conditions: dose 2-8 µg/ml
In short: (§2)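 Exponential-phase cells from YEPD resuspended in 3 mL fresh RPMI 1640 at 1 × 10⁵ cells/mL (C. tropicalis 5008) or 1 × 10⁶ cells/mL (C. neoformans H99). Compound at several concentrations; cultures shaken at 240 rpm, 30 °C. Growth read as OD₆₃₀ at 0, 6, 12, 24, 36 and 48 h. Done in triplicate.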

[14] = test system: Candida tropicalis; test: Downregulation of CDR1 mRNA expression in Candida tropicalis 5008 at 4 ug/ml measured after 24 hrs by qRT-PCR analysis; assay type: functional; conditions: dose 4.0 µg/ml; in short: as §1
[15] = test system: Candida tropicalis; test: Antifungal activity against fluconazole-resistant Candida tropicalis 5008 assessed as inhibition of cell proliferation at 32 ug/ml measured for 48 hrs by time growth curve assay; assay type: functional, organism-based; conditions: dose 32.0 µg/ml; in short: as §2
[16] = test system: Cryptococcus neoformans; test: Downregulation of CAP10 gene expression in Cryptococcus neoformans H99 at 2 ug/ml measured after 24 hrs by qRT-PCR analysis; assay type: functional; conditions: dose 2.0 µg/ml
In short: (§3)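 Exponential-phase C. neoformans H99 inoculated into 50 mL YPD with compound. Incubated 35 °C for 24 h, then cultures ground in liquid nitrogen for RNA isolation. Transcript levels of capsule-associated genes quantified by RT-qPCR. Three independent experiments, mean ± SD, t-test.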

[17] = test system: Cryptococcus neoformans; test: Downregulation of CAP59 gene expression in Cryptococcus neoformans H99 at 2 ug/ml measured after 24 hrs by qRT-PCR analysis; assay type: functional; conditions: dose 2.0 µg/ml; in short: as §3
[18] = test system: Candida tropicalis; test: Downregulation of MDR1 mRNA expression in Candida tropicalis 5008 at 4 ug/ml measured after 24 hrs by qRT-PCR analysis; assay type: functional; conditions: dose 4.0 µg/ml; in short: as §1
[19] = test system: Cryptococcus neoformans; test: Antifungal activity against Cryptococcus neoformans H99 infected in ICR mouse model assessed as reduction in fungal burden in brain at 20 mg/kg, po administered once a day for 5 days; assay type: functional, organism-based; conditions: time 5.0 day
In short: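 Immunosuppression by intraperitoneal cyclophosphamide 24 h before infection. Infected on day 0 by intravenous 2 × 10⁵ CFU C. neoformans H99. Oral treatment once daily for 5 consecutive days, starting 24 h post infection; saline group as blank. Brains taken on day 6 and homogenized, dilutions plated on SDA at 35 °C for 48 h. Colonies counted for burden; groups compared by ANOVA.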

[20] = test system: Candida tropicalis; test: Antifungal activity against Candida tropicalis 5008 assessed as inhibition of fungal filamentation by measuring reduction in hyphae formation at 8 ug/ml incubated for 7 hrs by cell inverted imaging microscopic analysis; assay type: functional, organism-based; conditions: dose 8.0 µg/ml
In short: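 C. tropicalis 5008 grown to exponential phase in YEPD, diluted to 1 × 10⁵ CFU/mL in spider medium and dosed at several concentrations, with an untreated group for comparison. Incubated 37 °C for 7 h. Cell morphology recorded on a live-cell inverted microscope.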

[21] = test system: Cryptococcus neoformans; test: Inhibition of capsule formation in Cryptococcus neoformans H99 assessed as reduction in capsule size at 50 ug/ml incubated for 24 hrs by laser scanning confocal microscopic analysis; assay type: functional; conditions: dose 50.0 µg/ml
In short: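 Exponential-phase C. neoformans H99 from YEPD resuspended in PBS at 1 × 10⁷ cells/mL. Suspension placed in wells with FBS plus DMEM and compound at several concentrations; untreated group as control. Kept 24 h at 37 °C under 10% CO₂. Cells mixed with India ink and imaged by confocal microscopy at 63×, 10 random fields. Whole-cell and cell-body diameters measured to derive capsule size.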

Compound | MIC80 [1] | MIC80 [2] | MIC80 [3] | MIC80 [4] | MIC80 [5] | MIC80 [6] | MIC80 [7] | MIC80 [8] | MIC80 [9] | further results
O=C(CCCCCCCn1ncn(-c2ccc(CN3CCN(CC(O)(Cn4cncn4)c4ccc(F)cc4F)CC3)cc2)c1=O)NO (centres undefined) | > 64 µg/mL | > 64 µg/mL | 64 µg/mL (≈ 97.9 µM) | 64 µg/mL (≈ 97.9 µM) | 32 µg/mL (≈ 48.9 µM) | > 64 µg/mL | > 64 µg/mL | – | – | –
O=C(Cc1ccc(OCCCCN2CCN(CC(O)(Cn3cncn3)c3ccc(F)cc3F)CC2)cc1)NO (centres undefined) | > 64 µg/mL | > 64 µg/mL | 32 µg/mL (≈ 58.8 µM) | > 64 µg/mL | 32 µg/mL (≈ 58.8 µM) | 32 µg/mL (≈ 58.8 µM) | > 64 µg/mL | > 64 µg/mL | > 64 µg/mL | –
C[C@@H](c1ncncc1F)[C@](O)(Cn1cncn1)c1ccc(F)cc1F [VORICONAZOLE] | < 0.125 µg/mL | – | > 64 µg/mL | > 64 µg/mL | 0.0625 µg/mL (≈ 0.179 µM) | > 64 µg/mL | > 64 µg/mL | > 64 µg/mL | – | –
O=C(CCCCCCC(=O)Nc1ccccc1)NO [VORINOSTAT] | – | – | – | – | – | – | – | – | – | IC50 [10]: 3.56 µM
O=C(Cc1ccc(OCCCCCN2CCN(CC(O)(Cn3cncn3)c3ccc(F)cc3F)CC2)cc1)NO (centres undefined) | 32 µg/mL (≈ 57.3 µM) | > 64 µg/mL | > 64 µg/mL | > 64 µg/mL | 32 µg/mL (≈ 57.3 µM) | 4 µg/mL (≈ 7.16 µM) | > 64 µg/mL | > 64 µg/mL | > 64 µg/mL | –
O=C(Cc1ccc(OCCCOc2ccc(CN3CCN(CC(O)(Cn4cncn4)c4ccc(F)cc4F)CC3)cc2)cc1)NO (centres undefined) | 4 µg/mL (≈ 6.28 µM) | > 64 µg/mL | 32 µg/mL (≈ 50.3 µM) | 4 µg/mL (≈ 6.28 µM) | 4 µg/mL (≈ 6.28 µM) | 2 µg/mL (≈ 3.14 µM) | 32 µg/mL (≈ 50.3 µM) | 32 µg/mL (≈ 50.3 µM) | > 64 µg/mL | –
O=C(CCCCOc1ccc(CN2CCN(CC(O)(Cn3cncn3)c3ccc(F)cc3F)CC2)cc1)NO (centres undefined) | 1 µg/mL (≈ 1.84 µM) | > 64 µg/mL | 8 µg/mL (≈ 14.7 µM) | 4 µg/mL (≈ 7.34 µM) | 8 µg/mL (≈ 14.7 µM) | 2 µg/mL (≈ 3.67 µM) | 4 µg/mL (≈ 7.34 µM) | 32 µg/mL (≈ 58.8 µM) | > 64 µg/mL | –
O=C(CCCCCOc1ccc(CN2CCN(CC(O)(Cn3cncn3)c3ccc(F)cc3F)CC2)cc1)NO (centres undefined) | 1 µg/mL (≈ 1.79 µM) | 32 µg/mL (≈ 57.3 µM) | 32 µg/mL (≈ 57.3 µM) | 2 µg/mL (≈ 3.58 µM) | 8 µg/mL (≈ 14.3 µM) | 2 µg/mL (≈ 3.58 µM) | 1 µg/mL (≈ 1.79 µM) | 16 µg/mL (≈ 28.6 µM) | > 64 µg/mL | –
CCC(C)n1ncn(-c2ccc(N3CCN(c4ccc(OCC5COC(Cn6cncn6)(c6ccc(Cl)cc6Cl)O5)cc4)CC3)cc2)c1=O (centres undefined) [ITRACONAZOLE] | 0.5 µg/mL (≈ 0.709 µM) | – | > 64 µg/mL | > 64 µg/mL | 0.125 µg/mL (≈ 0.177 µM) | > 64 µg/mL | > 64 µg/mL | > 64 µg/mL | – | –
OC(Cn1cncn1)(Cn1cncn1)c1ccc(F)cc1F [FLUCONAZOLE] | 0.5 µg/mL (≈ 1.63 µM) | > 64 µg/mL | > 64 µg/mL | > 64 µg/mL | 2 µg/mL (≈ 6.53 µM) | 0.5 µg/mL (≈ 1.63 µM) | > 64 µg/mL | > 64 µg/mL | > 64 µg/mL | inhibition [11]: Active; inhibition [12]: Active; Activity [13]: Active; inhibition [14]: Active; Activity [15]: Active; inhibition [16]: inactive; inhibition [17]: inactive; inhibition [18]: Active; Activity [19]: Active; Activity [20]: Active; inhibition [21]: Active
O=C(CCCCCCOc1ccc(CN2CCN(CC(O)(Cn3cncn3)c3ccc(F)cc3F)CC2)cc1)NO (centres undefined) | 1 µg/mL (≈ 1.75 µM) | 32 µg/mL (≈ 55.9 µM) | 16 µg/mL (≈ 27.9 µM) | 1 µg/mL (≈ 1.75 µM) | 0.5 µg/mL (≈ 0.873 µM) | 2 µg/mL (≈ 3.49 µM) | 0.5 µg/mL (≈ 0.873 µM) | 8 µg/mL (≈ 14 µM) | 32 µg/mL (≈ 55.9 µM) | –
O=C(CCCCCCn1ncn(-c2ccc(CN3CCN(CC(O)(Cn4cncn4)c4ccc(F)cc4F)CC3)cc2)c1=O)NO (centres undefined) | > 64 µg/mL | > 64 µg/mL | > 64 µg/mL | 32 µg/mL (≈ 50 µM) | 64 µg/mL (≈ 100 µM) | > 64 µg/mL | > 64 µg/mL | – | – | –
O=C(NO)c1ccc(CCCCn2ncn(-c3ccc(CN4CCN(CC(O)(Cn5cncn5)c5ccc(F)cc5F)CC4)cc3)c2=O)cc1 (centres undefined) | > 64 µg/mL | > 64 µg/mL | > 64 µg/mL | 16 µg/mL (≈ 23.3 µM) | 8 µg/mL (≈ 11.6 µM) | > 64 µg/mL | > 64 µg/mL | > 64 µg/mL | > 64 µg/mL | –
O=C(Cc1ccc(OCCCn2ncn(-c3ccc(CN4CCN(CC(O)(Cn5cncn5)c5ccc(F)cc5F)CC4)cc3)c2=O)cc1)NO (centres undefined) | 2 µg/mL (≈ 2.84 µM) | 32 µg/mL (≈ 45.5 µM) | 2 µg/mL (≈ 2.84 µM) | 2 µg/mL (≈ 2.84 µM) | 2 µg/mL (≈ 2.84 µM) | 2 µg/mL (≈ 2.84 µM) | 16 µg/mL (≈ 22.7 µM) | 4 µg/mL (≈ 5.68 µM) | 32 µg/mL (≈ 45.5 µM) | –
O=C(CCCOc1ccc(CN2CCN(CC(O)(Cn3cncn3)c3ccc(F)cc3F)CC2)cc1)NO (centres undefined) | 4 µg/mL (≈ 7.54 µM) | > 64 µg/mL | 8 µg/mL (≈ 15.1 µM) | 8 µg/mL (≈ 15.1 µM) | 8 µg/mL (≈ 15.1 µM) | 4 µg/mL (≈ 7.54 µM) | 4 µg/mL (≈ 7.54 µM) | 16 µg/mL (≈ 30.2 µM) | 32 µg/mL (≈ 60.3 µM) | –
O=C(Cc1ccc(OCCCCCCN2CCN(CC(O)(Cn3cncn3)c3ccc(F)cc3F)CC2)cc1)NO (centres undefined) | 16 µg/mL (≈ 27.9 µM) | 16 µg/mL (≈ 27.9 µM) | 16 µg/mL (≈ 27.9 µM) | 4 µg/mL (≈ 6.98 µM) | 16 µg/mL (≈ 27.9 µM) | 2 µg/mL (≈ 3.49 µM) | 4 µg/mL (≈ 6.98 µM) | 16 µg/mL (≈ 27.9 µM) | 16 µg/mL (≈ 27.9 µM) | –
